ChEMBL document CHEMBL5543129, “Peptide Inhibitor Targeting the Extraterminal Domain in BRD4 Potently Suppresses Breast Cancer Both In Vitro and In Vivo” (J Med Chem, 2024)
Calls of active or inactive are those of the source.

Columns and labels:
Type in all cases: functional, cell-based
MCF7 [1] = assay: Inhibition of cell migration in human MCF7 cells at 10 uM incubated for 24 hrs by inverted microscopic assay
Procedure, shortened: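 Cells are seeded at 5 × 10^5/well and scratched at 80–90% confluence. They are kept in serum-free medium with peptide (10 μM); partner agents are JQ1 5 μM, iJMJD6 10 μM, or ICI 2.5 μM. Wound area is imaged by inverted microscope at 0 and 12 or 24 h. Wound closure % = (A0−A1)/A0 × 100. Three biological repeats.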

MCF7 [2] = assay: Cytotoxicity against human MCF7 cells incubated for 1 week by CellTiter 96 Aqueous One Solution based assay; details: time 1.0 weeks
Procedure, shortened: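 Cells (2 × 10^3/well, DMEM + 10% FBS, 37 °C, 5% CO2) treated with a concentration gradient of peptide for 1 week. MTS reagent added for 1 h, absorbance read at 490 nm, EC50 derived.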

MCF7 [3] = assay: Inhibition of colony formation in human MCF7 cells at 10 uM incubated for 2 weeks by crystal violet staining based assay
Procedure, shortened: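 Cells are seeded at 1 × 10^3/well and treated with peptide (10 μM) for 2 weeks, alone or with JQ1 5 μM, iJMJD6 10 μM, ICI 2.5 μM, or tamoxifen 3 μM (tamoxifen-resistant lines). Colonies are stained with crystal violet, dissolved in 10% acetic acid, and read at 590 nm. Three biological repeats.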

C[C@]12CC[C@@H]3c4ccc(O)cc4C[C@@H](CCCCCCCCC[S+]([O-])CCCC(F)(F)C(F)(F)F)[C@H]3[C@@H]1CC[C@@H]2O (stereo partly drawn)
active: inhibition (MCF7 [1]) | Activity (MCF7 [2]) | inhibition (MCF7 [3])
